Assay results as given in PMC5356508 (Bioconjugate chemistry, 2016).
“And” between values parts separate entries of the source, which are not always exact repeats. Equal values may be shown once. Read-outs that look alike come from different tables or passages of the source. Values belong to the compound of their own block, whether it stands above or below them.

How the values were obtained:
[1] = Hydrolytic release of paclitaxel by compound 4 in buffer; format: physicochemical; conditions: 3:1 methanol/PBS buffer pH 7.4; pseudo 1st order kinetics
In short: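 Test compound stock in methanol was mixed with 1 M PBS pH 7.4 (3:1 methanol:buffer) in a sealed, stirred vial. Aliquots were taken at 0 min and from 30 to 1440 min. Parent and released drug were quantified by C18 reverse-phase HPLC (gradient from 1:1 MeOH:H2O to 100% MeOH, 1 mL/min) against standard curves of both compounds.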

[2] = system: A2780 human ovarian cancer cell line; test: Antiproliferative assay; format: cell-based
[3] = Pharmacokinetics: whole blood paclitaxel levels in tumor burdened mice; format: in vivo, B16/F10 tumor burdened C57Bl/6 mice; conditions: 5 μg injected, ELISA, Figure 3A
[4] = Generation of paclitaxel in rabbit whole blood; format: in vitro ADME; conditions: without BME
[5] = Release of paclitaxel in bicarbonate buffer without or with dithiothreitol; format: physicochemical
[6] = Accumulation of paclitaxel in solid tumors; format: in vivo, B16/F10 tumor-bearing C57BL/6 mice; conditions: C57BL/6, mouse, tumor homogenate, iv, 2.5 mg/kg
[7] = system: A2780 human ovarian cancer cell line; conditions: cited from earlier work
B16/F10 melanoma = test: Treatment of tumor-burdened mice; format: in vivo, C57BL/6 mice; conditions: treated days 0, 2, 5, 7, after 9 days
In short: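 B16/F10 melanoma cells were implanted in C57BL/6 mice and grown to tumours of about 500 mm3. Groups of n=4 were injected on days 0, 2, 5 and 7 with native drug (2.5 or 40 mg/kg), nanoparticle formulations (2.5 mg/kg drug equivalent) or PBS control. Tumour volume was measured over time, and the % decrease versus control was taken at day 9.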

half-life of hydrolysis to paclitaxel [1]: 3.2 h
IC50 [2]: 4.5 ± 0.4 nM
Structure (SMILES): CC(=O)OC1C(=O)C2(C)C(OC(=O)OCOC(=O)CCCCC3CCSS3)CC3OCC3(OC(C)=O)C2C(OC(=O)c2ccccc2)C2(O)CC(OC(=O)C(O)C(NC(=O)c3ccccc3)c3ccccc3)C(C)=C1C2(C)C (stereo not shown) [Compound 4, (7-O-Paclitaxelcarbonyloxy)methyl 5-(1,2-dithiolan-3-yl)pentanoate]

Percent conversion to paclitaxel ([5]; Buffer + 3-fold excess DTT, 1 h (60 min)): 90%
Percent conversion to paclitaxel ([5]; Buffer, incubation 0 h): 0.3%
Percent conversion to paclitaxel ([5]; Buffer, incubation 1 h): 4.1%
Percent conversion to paclitaxel ([5]; Buffer, incubation 4 h): 4%
Percent conversion to paclitaxel ([5]; Buffer, incubation 48 h): 14.4%
Percent conversion to paclitaxel ([5]; Buffer, incubation 72 h): 50% and 50.4%
IC50 [2]: 34 ± 18 nM
Structure (SMILES): CC(=O)O[C@H]1C(=O)[C@]2(C)[C@@H](OC(=O)OCc3ccc(SSc4ccccn4)cc3)C[C@H]3OC[C@@]3(OC(C)=O)[C@H]2[C@H](OC(=O)c2ccccc2)[C@]2(O)C[C@H](OC(=O)[C@H](O)[C@@H](NC(=O)c3ccccc3)c3ccccc3)C(C)=C1C2(C)C [Compound 5]
release of paclitaxel in the circulation (in words) [3]: rapidly degraded to the paclitaxel parent in the circulation
Conversion to paclitaxel in rabbit whole blood (in words) [4]: completely converted to paclitaxel essentially immediately

IC50 [2]: 6.6 ± 1.7 nM
Structure (SMILES): CC(=O)OC1C(=O)C2(C)C(O)CC3OCC3(OC(C)=O)C2C(OC(=O)c2ccccc2)C2(O)CC(OC(=O)C(OC(=O)CCC(=O)OCOC(=O)CCCCC3CCSS3)C(NC(=O)c3ccccc3)c3ccccc3)C(C)=C1C2(C)C (stereo not shown) [Compound 6, ((5-(1,2-dithiolan-3-yl)pentanoyl)oxy)methyl paclitaxel-2′-yl succinate]

concentration at 24 h [6]: 5 ng/mL
Structure (SMILES): CC(=O)O[C@H]1C(=O)[C@@]2(C)[C@H]([C@H](OC(=O)c3ccccc3)[C@]3(O)C[C@H](OC(=O)[C@H](O)[C@@H](NC(=O)c4ccccc4)c4ccccc4)C(C)=C1C3(C)C)[C@]1(OC(C)=O)CO[C@@H]1C[C@@H]2O [paclitaxel]
IC50 [7]: 15 ± 1 nM
Response: Decrease in Tumor Volume vs Control (B16/F10 melanoma; Paclitaxel dose 2.5 mg/kg): −24%
Response: Decrease in Tumor Volume vs Control (B16/F10 melanoma; Paclitaxel dose 40 mg/kg): −68%
